One block for each compound: values may come before it.
Experiments:
[1] = target: T1, Prostaglandin F2-alpha receptor (Homo sapiens, UniProt P43088); assay: In vitro binding at FP human prostaglandin receptor using [3H]PGF-2 alpha as radioligand
Outline: (§1)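 COS-7 cells transiently transfected with hFP plasmid and harvested 48 h later. Membranes from nitrogen cavitation and 100000g spin, taken up at 1 mg protein/mL in TME buffer pH 6.0. Each well held 100 μg membrane, 5 nM [3H]PGF2α and competitor, n=3, 1 h at 23 °C. Bound label collected by GF/B filtration, washed in TME, scintillation counted.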

[2] = Dissociation constant was determined; assay type: physicochemical
[3] = target: Prostaglandin E2 receptor EP4 subtype (Homo sapiens, UniProt P35408); assay: In vitro binding at EP4 human prostaglandin receptor using [3H]PGE-2 as radioligand
Outline: (§2)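 Receptors stably expressed in CHO cells, collected 4-5 days after seeding. Membranes made by lysis (Tris, EDTA, protease inhibitors) and 100000g pellet, then resuspended at 1 mg protein/mL in TME. Radioligands at 5 nM: [3H]PGE2 for EP2/EP3/EP4, [3H]Iloprost for IP, [3H]SQ-29548 for TP. Competition binding with filtration and counting.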

[4] = target: T2, Prostaglandin E2 receptor EP1 subtype (Homo sapiens, UniProt P34995); assay: In vitro binding at EP1 human prostaglandin receptor using [3H]PGE-2 as radioligand
T2 sequence (P34995 whole entry): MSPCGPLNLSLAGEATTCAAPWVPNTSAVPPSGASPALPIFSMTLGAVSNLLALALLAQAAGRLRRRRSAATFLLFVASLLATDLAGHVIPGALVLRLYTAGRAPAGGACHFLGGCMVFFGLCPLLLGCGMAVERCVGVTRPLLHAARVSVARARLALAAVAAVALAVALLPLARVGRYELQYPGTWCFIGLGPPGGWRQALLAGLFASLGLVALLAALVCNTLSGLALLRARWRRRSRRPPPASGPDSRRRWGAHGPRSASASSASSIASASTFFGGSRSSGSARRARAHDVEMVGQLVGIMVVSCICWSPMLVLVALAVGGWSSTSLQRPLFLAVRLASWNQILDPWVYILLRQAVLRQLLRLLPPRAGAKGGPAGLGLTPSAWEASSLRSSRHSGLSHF
Outline: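 hEP1 transiently expressed in COS-7 cells by the hFP transfection and membrane protocol, with membranes in TME buffer pH 6.0. Competition binding used 5 nM [3H]PGE2, 1 h at 23 °C, filtration and scintillation counting.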

[5] = target: T3, Thromboxane A2 receptor (Homo sapiens, UniProt P21731); assay: In vitro binding at TP human prostaglandin receptor using [3H]SQ-29,548 as radioligand; outline: as §2
T3 sequence (P21731 whole entry): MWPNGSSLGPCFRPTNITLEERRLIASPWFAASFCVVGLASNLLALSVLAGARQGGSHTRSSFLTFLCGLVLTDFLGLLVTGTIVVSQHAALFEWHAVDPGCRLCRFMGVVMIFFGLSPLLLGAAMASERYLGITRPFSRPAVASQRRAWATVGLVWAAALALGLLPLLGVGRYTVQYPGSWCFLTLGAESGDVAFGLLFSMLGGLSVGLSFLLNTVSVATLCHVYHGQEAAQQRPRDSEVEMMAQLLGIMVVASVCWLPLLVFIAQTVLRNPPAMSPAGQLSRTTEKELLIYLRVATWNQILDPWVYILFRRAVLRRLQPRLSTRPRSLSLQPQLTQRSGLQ

[6] = target: Prostacyclin receptor (Homo sapiens, UniProt P43119); assay: In vitro binding at prostanoid IP receptor using [3H]iloprost as radioligand; outline: as §2
[7] = target: T4, Prostaglandin E2 receptor EP3 subtype (Homo sapiens, UniProt P43115); assay: In vitro binding at EP3 human prostaglandin receptor using [3H]PGE-2 as radioligand; outline: as §2
T4 sequence (P43115 whole entry): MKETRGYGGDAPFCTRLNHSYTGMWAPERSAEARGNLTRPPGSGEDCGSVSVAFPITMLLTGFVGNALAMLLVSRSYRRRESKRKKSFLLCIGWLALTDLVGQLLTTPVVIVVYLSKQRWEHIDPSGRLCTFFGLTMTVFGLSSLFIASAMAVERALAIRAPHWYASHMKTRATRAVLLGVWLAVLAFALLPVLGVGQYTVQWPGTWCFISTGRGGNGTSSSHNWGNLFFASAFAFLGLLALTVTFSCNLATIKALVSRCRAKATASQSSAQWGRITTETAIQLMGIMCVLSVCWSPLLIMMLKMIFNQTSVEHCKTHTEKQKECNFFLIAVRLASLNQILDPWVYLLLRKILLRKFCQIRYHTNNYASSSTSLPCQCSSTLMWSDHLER

[8] = target: T5, Prostaglandin D2 receptor (Homo sapiens, UniProt Q13258); assay: In vitro binding at DP human prostaglandin receptor using [3H]- PGD-2 as radioligand
T5 sequence (Q13258 whole entry): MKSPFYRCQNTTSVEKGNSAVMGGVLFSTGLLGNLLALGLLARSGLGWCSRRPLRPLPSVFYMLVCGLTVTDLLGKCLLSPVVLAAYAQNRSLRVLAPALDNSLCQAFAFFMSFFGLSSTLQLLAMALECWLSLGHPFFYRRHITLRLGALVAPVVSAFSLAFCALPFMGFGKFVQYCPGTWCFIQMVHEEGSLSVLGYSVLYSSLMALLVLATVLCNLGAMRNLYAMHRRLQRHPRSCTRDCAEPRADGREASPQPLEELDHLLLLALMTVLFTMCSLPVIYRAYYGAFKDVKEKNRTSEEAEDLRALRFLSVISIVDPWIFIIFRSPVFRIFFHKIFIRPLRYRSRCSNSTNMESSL
Outline: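 hDP stably expressed in HEK-293 cells, collected 4-5 days after seeding. Membranes made by lysis and 100000g spin, then taken up at 1 mg protein/mL in TME buffer at pH 7.4. Competition binding used 5 nM [3H]PGD2, read by filtration and scintillation counting.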

[9] = target: Prostaglandin E2 receptor EP2 subtype (Homo sapiens, UniProt P43116); assay: In vitro binding at EP2 human prostaglandin receptor using [3H]PGE-2 as radioligand; outline: as §2
[10] = target: T4, Prostaglandin E2 receptor EP3 subtype; assay: Functional activity in RAT-1 cells, transiently transfected with human prostaglandin EP3 receptor; assay type: cell-based
Outline: (§3)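 RAT-1 cells transiently transfected with the human receptor, carrying a stably transfected, constitutively expressed β-galactosidase reporter gene. EC50 read after timed hydrolysis of a galactosidase pseudosubstrate.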

[11] = target: T3, Thromboxane A2 receptor; assay: Functional activity in RAT-1 cells, transiently transfected with human prostaglandin TP receptor; assay type: cell-based; outline: as §3
[12] = target: T2, Prostaglandin E2 receptor EP1 subtype; assay: Functional activity in RAT-1 cells, transiently transfected with human prostaglandin EP1 receptor; assay type: cell-based; outline: as §3
[13] = target: T1, Prostaglandin F2-alpha receptor; assay: In vitro binding at FP human prostaglandin receptor using [3H]- PGF-2 alpha as radioligand; outline: as §1
[14] = test system: Rattus norvegicus; assay: Mineral apposition measured Histomorphometrically after a dose of 3 ug/kg in proximal tibial metaphysis
[15] = test system: Rattus norvegicus; assay: Bone Volume /Tissue Volume (%)measured Histomorphometrically after a dose of 250 ug/kg in proximal tibial metaphysis; assay type: functional
[16] = test system: Rattus norvegicus; assay: Mineral apposition measured Histomorphometrically after a dose of 250 ug/kg in proximal tibial metaphysis; assay type: functional
[17] = test system: Rattus norvegicus; assay: Endosteal eroded surface measured Histomorphometrically after a dose of 250 ug/kg in Tibial Diaphysis; assay type: functional
[18] = test system: Rattus norvegicus; assay: Marrow area measured Histomorphometrically after a dose of 250 ug/kg in Tibial Diaphysis; assay type: functional
[19] = test system: Rattus norvegicus; assay: Bone Volume /Tissue Volume (%)measured using micro Computed Tomography(CT) after a dose of 250 ug/kg in Vertebral Bone; assay type: functional
[20] = test system: Rattus norvegicus; assay: Bone Formation rate/tissue vol measured Histomorphometrically after a does of 250 ug/kg in proximal tibial metaphysis; assay type: functional
[21] = test system: Rattus norvegicus; assay: Mineralizing apposition measured Histomorphometrically after a dose of 250 ug/kg in Tibial Diaphysis; assay type: functional
[22] = test system: Rattus norvegicus; assay: Endosteal mineralizing surface measured Histomorphometrically after a does of 250 ug/kg in Tibial Diaphysis; assay type: functional
[23] = test system: Rattus norvegicus; assay: Tissue area measured Histomorphometrically after a dose of 250 ug/kg in Tibial Diaphysis; assay type: functional
[24] = test system: Rattus norvegicus; assay: Mineral surface/bone surface measured Histomorphometrically after a dose of 250 ug/kg in proximal tibial metaphysis; assay type: functional
[25] = test system: Rattus norvegicus; assay: Bone Formation rate/bone measured Histomorphometrically after a dose of 250 ug/kg in proximal tibial metaphysis; assay type: functional
[26] = test system: Rattus norvegicus; assay: Trabecular no measured Histomorphometrically after a dose of 250 ug/kg in proximal tibial metaphysis; assay type: functional, Trabecula
[27] = test system: Rattus norvegicus; assay: Connectivity density measured using micro Computed Tomography(CT) after a dose of 250 ug/kg in Vertebral Bone; assay type: functional
[28] = test system: Rattus norvegicus; assay: Trabecular thickness measured Histomorphometrically after a dose of 250 ug/kg in proximal tibial metaphysis; assay type: functional, Trabecula
[29] = test system: Rattus norvegicus; assay: Derived trabecular no measured using micro Computed Tomography(CT) after a dose of 6000 ug/kg in Vertebral Bone; assay type: functional, Trabecula
Outline: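 Micro-CT of the fifth lumbar vertebra, measuring cancellous bone volume and architecture. Rats were 6 months old, OVX 60 days before treatment, then dosed daily for 60 days. Test-agent doses were 10–3000 µg/kg, given as a once-daily subcutaneous injection; 6 mg/kg/day was given to the positive-control group. Groups were compared with vehicle by ANOVA plus LSD test.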

[30] = test system: Rattus norvegicus; assay: Derived trabecular thickness measured using micro Computed Tomography(CT) after a dose of 250 ug/kg in Vertebral Bone; assay type: functional, Trabecula
[31] = test system: Rattus norvegicus; assay: Periosteal mineralizing surface measured Histomorphometrically after a does of 250 ug/kg in Tibial Diaphysis; assay type: functional
[32] = test system: Rattus norvegicus; assay: Directly measured thickness measured using micro Computed Tomography(CT) after a dose of 250 ug/kg in Vertebral Bone; assay type: functional

T1 sequence (P43088 whole entry): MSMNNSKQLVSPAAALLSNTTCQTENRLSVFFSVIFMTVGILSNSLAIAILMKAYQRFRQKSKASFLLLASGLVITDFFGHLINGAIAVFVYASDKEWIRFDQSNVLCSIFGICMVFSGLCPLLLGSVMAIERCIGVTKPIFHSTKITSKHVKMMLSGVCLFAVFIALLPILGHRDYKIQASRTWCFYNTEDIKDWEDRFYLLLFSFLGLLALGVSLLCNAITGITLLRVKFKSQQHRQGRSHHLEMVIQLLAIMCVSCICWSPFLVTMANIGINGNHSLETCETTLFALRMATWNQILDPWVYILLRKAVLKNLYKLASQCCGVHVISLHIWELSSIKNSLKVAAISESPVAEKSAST
Sequence of Prostaglandin E2 receptor EP2 subtype (P43116 whole entry): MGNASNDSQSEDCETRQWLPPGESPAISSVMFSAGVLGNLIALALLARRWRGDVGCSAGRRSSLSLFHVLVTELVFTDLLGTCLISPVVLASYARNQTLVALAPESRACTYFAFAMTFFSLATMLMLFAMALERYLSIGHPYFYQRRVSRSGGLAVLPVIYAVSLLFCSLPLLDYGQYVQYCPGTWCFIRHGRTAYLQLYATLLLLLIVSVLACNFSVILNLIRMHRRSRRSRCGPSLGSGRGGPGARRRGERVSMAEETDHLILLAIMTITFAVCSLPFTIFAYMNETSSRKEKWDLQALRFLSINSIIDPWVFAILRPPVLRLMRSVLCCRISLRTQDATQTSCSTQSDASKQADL
Sequence of Prostacyclin receptor (P43119 whole entry): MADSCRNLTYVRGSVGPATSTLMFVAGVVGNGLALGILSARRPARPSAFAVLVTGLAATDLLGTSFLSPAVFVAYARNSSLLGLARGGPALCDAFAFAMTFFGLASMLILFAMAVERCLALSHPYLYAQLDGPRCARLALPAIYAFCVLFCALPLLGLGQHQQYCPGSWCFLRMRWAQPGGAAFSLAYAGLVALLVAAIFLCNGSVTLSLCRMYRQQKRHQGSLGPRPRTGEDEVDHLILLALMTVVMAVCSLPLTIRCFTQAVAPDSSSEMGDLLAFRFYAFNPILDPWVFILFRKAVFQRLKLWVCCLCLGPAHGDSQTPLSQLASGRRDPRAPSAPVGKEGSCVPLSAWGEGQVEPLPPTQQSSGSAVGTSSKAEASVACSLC
Sequence of Prostaglandin E2 receptor EP4 subtype (P35408 whole entry): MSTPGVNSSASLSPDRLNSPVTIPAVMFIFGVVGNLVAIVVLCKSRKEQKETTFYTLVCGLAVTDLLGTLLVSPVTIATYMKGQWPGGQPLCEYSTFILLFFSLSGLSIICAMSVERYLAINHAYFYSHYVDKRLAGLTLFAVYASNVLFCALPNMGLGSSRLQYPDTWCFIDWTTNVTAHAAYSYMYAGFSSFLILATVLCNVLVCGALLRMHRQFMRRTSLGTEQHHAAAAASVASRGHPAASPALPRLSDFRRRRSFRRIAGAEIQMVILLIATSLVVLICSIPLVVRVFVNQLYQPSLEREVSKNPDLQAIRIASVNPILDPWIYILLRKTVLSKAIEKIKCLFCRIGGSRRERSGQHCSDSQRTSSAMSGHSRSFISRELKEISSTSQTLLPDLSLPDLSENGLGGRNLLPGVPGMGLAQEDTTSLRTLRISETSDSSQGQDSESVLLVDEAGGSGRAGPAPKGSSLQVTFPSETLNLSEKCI

Structure (SMILES): CCCCC[C@H](O)/C=C/[C@@H]1[C@@H](C/C=C\CCCP(=O)(O)CCCC)[C@@H](O)C[C@H]1O
- IC50 [1]: 6700 nM
- pKa [2]: 3.36

Structure (SMILES): O=C(O)CCC/C=C\C[C@@H]1[C@@H](/C=C/[C@@H](O)COc2ccccc2)[C@H](O)C[C@@H]1O
- IC50 [1]: 2 nM
- pKa [2]: 4.77
- EC50 [10]: 186 nM
- EC50 [11]: 510 nM
- EC50 [12]: 38 nM

Structure (SMILES): NCCCC(O)(P(=O)(O)O)P(=O)(O)O [ALENDRONIC ACID]
- Mineral apposition rate [14]: 0.63 µm/day

Structure (SMILES): O=C(O)CCC/C=C\CC1C(O)CC(O)C1/C=C/C(O)COc1cccc(Cl)c1 (centres undefined) [CLOPROSTENOL]
- Activity [15]: 9.5%
- Mineral apposition rate [16]: 1.09 µm/day
- Endosteal eroded surface [17]: 2.22%
- Marrow area [18]: 0.7 mm
- Activity [19]: 42.04%
- Activity [20]: 26.44%
- Mineralizing apposition rate [21]: 1.6 µm/day
- Endosteal mineralizing surface [22]: 55.18%
- Tissue area [23]: 4.78 mm
- Activity [24]: 22.99%
- Activity [25]: 286.86%
- Trabecular no. [26]: 1.77
- Connectivity density [27]: 61.13 mm**-3
- Trabecular thickness [28]: 53.9
- Derived trabecular number [29]: 4.6 mM⁻¹
- Derived trabecular thickness [30]: 85.8 µm
- Periosteal mineralizing surface [31]: 9.91%
- Directly measured thickness [32]: 138 µm

The remaining lines, values ahead:

- IC50 [1]: 4100 nM
- pKa [2]: 3.24
Structure (SMILES): CCCCC[C@H](O)/C=C/[C@@H]1[C@@H](C/C=C\CCCP(=O)(O)CC)[C@@H](O)C[C@H]1O

- IC50 [3]: > 10000 nM
- IC50 [4]: > 10000 nM
- IC50 [1]: 114 nM
- IC50 [5]: > 10000 nM
- pKa [2]: 3.39
- IC50 [6]: > 10000 nM
- IC50 [7]: > 10000 nM
- IC50 [8]: > 10000 nM
- IC50 [9]: > 10000 nM
Structure (SMILES): CCCCC[C@H](O)/C=C/[C@@H]1[C@@H](C/C=C\CCC[PH](=O)O)[C@@H](O)C[C@H]1O

- pKa [2]: 2.36
- IC50 [13]: > 10000 nM
Structure (SMILES): CCCCC[C@H](O)/C=C/[C@@H]1[C@@H](C/C=C\CCCP(=O)(O)OCC)[C@@H](O)C[C@H]1O

- pKa [2]: 2.38
- IC50 [13]: 1000 nM
Structure (SMILES): CCCCC[C@H](O)/C=C/[C@@H]1[C@@H](C/C=C\CCCP(=O)(O)O)[C@@H](O)C[C@H]1O

- IC50 [1]: 311 nM
- pKa [2]: 3.1
Structure (SMILES): CCCCC[C@H](O)/C=C/[C@@H]1[C@@H](C/C=C\CCCP(C)(=O)O)[C@@H](O)C[C@H]1O

- IC50 [4]: 220 nM
- IC50 [5]: > 10000 nM
- pKa [2]: 4.77
- IC50 [6]: > 10000 nM
- IC50 [7]: 110 nM
- IC50 [9]: > 10000 nM
Structure (SMILES): CCCCC[C@H](O)/C=C/[C@@H]1[C@@H](C/C=C\CCCC(=O)O)[C@@H](O)C[C@H]1O [DINOPROST]

Reference: ChEMBL document CHEMBL1134785, “Synthesis and biological evaluation of prostaglandin-F alkylphosphinic acid derivatives as bone anabolic agents for the treatment of osteoporosis” (J Med Chem, 2001)
